Results taken from ChEMBL document CHEMBL5058577, “EUbOPEN Chemogenomics Library 2 (Multiplex)” (2022).

System: HEK-293T
Assay: Multiplex assay against HEK293T
Format: toxicity, cell-based
Conditions: human
Outline: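 Live cells carried four stains from seeding: Hoechst33342, BioTracker Green Microtubule Cytoskeleton Dye, MitoTracker Red and Annexin V Alexa Fluor 680. They were imaged on a CQ1 microscope at 37°C and 5% CO2 after compound addition. Using CellPathfinder machine-learning gating, cells were split into Hoechst high-intensity objects or normal cells, normal cells into healthy, pyknosed or fragmented nuclei, and pyknosed cells into mitotic or apoptotic; tubulin, mitochondrial-mass and membrane-permeability phenotypes are per cents of healthy-nucleus cells.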

[1] = 12 h, 1 µM, compound concentration 1 uM, replicate 1
[2] = 12 h, 1 µM, compound concentration 1 uM, replicate 2
[3] = 12 h, 10 µM, compound concentration 10 uM, replicate 1
[4] = 12 h, 10 µM, compound concentration 10 uM, replicate 2
[5] = 24 h, 1 µM, compound concentration 1 uM, replicate 1
[6] = 24 h, 1 µM, compound concentration 1 uM, replicate 2
[7] = 24 h, 10 µM, compound concentration 10 uM, replicate 1
[8] = 24 h, 10 µM, compound concentration 10 uM, replicate 2
[9] = 48 h, 1 µM, compound concentration 1 uM, replicate 1
[10] = 48 h, 1 µM, compound concentration 1 uM, replicate 2
[11] = 48 h, 10 µM, compound concentration 10 uM, replicate 1
[12] = 48 h, 10 µM, compound concentration 10 uM, replicate 2

CCn1c(-c2nc3cc(C(=O)N4CCCC(N)C4)ccc3n2C)cc2ccccc21.Cl (configuration not stated)
Population Apoptotic (%) [1]: 54% | Population Fragmented Nuclei (%) [1]: 9% | Population Healthy Nuclei (%) [1]: 77% | Population Hoechst High Intensity Objects (%) [1]: 7% | Population Membrane Permeable-Phenotype (%) [1]: 0% | Population Mitochondria Different-Phenotype (%) [1]: 52% | Population Mitotic Cells (%) [1]: 45% | Population Normal (%) [1]: 92% | Population Pyknosed Nuclei (%) [1]: 13% | Population Tubulin-Different-Phenotype (%) [1]: 33% | Total Cell Count [1]: 351 | Population Apoptotic (%) [2]: 47% | Population Fragmented Nuclei (%) [2]: 5% | Population Healthy Nuclei (%) [2]: 81% | Population Hoechst High Intensity Objects (%) [2]: 6% | Population Mitochondria Different-Phenotype (%) [2]: 69% | Population Mitotic Cells (%) [2]: 52% | Population Normal (%) [2]: 93% | Population Tubulin-Different-Phenotype (%) [2]: 20% | Total Cell Count [2]: 312 | Population Apoptotic (%) [3]: 53% | Population Fragmented Nuclei (%) [3]: 8% | Population Healthy Nuclei (%) [3]: 74% | Population Hoechst High Intensity Objects (%) [3]: 11% | Population Membrane Permeable-Phenotype (%) [3]: 0% | Population Mitochondria Different-Phenotype (%) [3]: 85% | Population Mitotic Cells (%) [3]: 46% | Population Normal (%) [3]: 88% | Population Pyknosed Nuclei (%) [3]: 17% | Population Tubulin-Different-Phenotype (%) [3]: 75% | Total Cell Count [3]: 406 | Population Fragmented Nuclei (%) [4]: 6% | Population Healthy Nuclei (%) [4]: 78% | Population Hoechst High Intensity Objects (%) [4]: 8% | Population Normal (%) [4]: 91% | Population Pyknosed Nuclei (%) [4]: 15% | Population Tubulin-Different-Phenotype (%) [4]: 64% | Total Cell Count [4]: 398 | Population Apoptotic (%) [5]: 35% | Population Fragmented Nuclei (%) [5]: 9% | Population Healthy Nuclei (%) [5]: 80% | Population Hoechst High Intensity Objects (%) [5]: 6% | Population Membrane Permeable-Phenotype (%) [5]: 0% | Population Mitochondria Different-Phenotype (%) [5]: 37% | Population Mitotic Cells (%) [5]: 64% | Population Normal (%) [5]: 93% | Population Pyknosed Nuclei (%) [5]: 10% | Population Tubulin-Different-Phenotype (%) [5]: 22% | Total Cell Count [5]: 459 | Population Apoptotic (%) [6]: 39% | Population Healthy Nuclei (%) [6]: 79% | Population Hoechst High Intensity Objects (%) [6]: 4% | Population Mitochondria Different-Phenotype (%) [6]: 49% | Population Mitotic Cells (%) [6]: 60% | Population Normal (%) [6]: 95% | Population Pyknosed Nuclei (%) [6]: 11% | Population Tubulin-Different-Phenotype (%) [6]: 14% | Total Cell Count [6]: 383 | Population Apoptotic (%) [7]: 51% | Population Fragmented Nuclei (%) [7]: 11% | Population Healthy Nuclei (%) [7]: 70% | Population Hoechst High Intensity Objects (%) [7]: 12% | Population Membrane Permeable-Phenotype (%) [7]: 1% | Population Mitochondria Different-Phenotype (%) [7]: 72% | Population Mitotic Cells (%) [7]: 48% | Population Normal (%) [7]: 87% | Population Pyknosed Nuclei (%) [7]: 18% | Population Tubulin-Different-Phenotype (%) [7]: 64% | Total Cell Count [7]: 449 | Population Apoptotic (%) [8]: 40% | Population Fragmented Nuclei (%) [8]: 8% | Population Healthy Nuclei (%) [8]: 78% | Population Hoechst High Intensity Objects (%) [8]: 9% | Population Membrane Permeable-Phenotype (%) [8]: 0% | Population Mitochondria Different-Phenotype (%) [8]: 83% | Population Mitotic Cells (%) [8]: 59% | Population Normal (%) [8]: 90% | Population Pyknosed Nuclei (%) [8]: 13% | Population Tubulin-Different-Phenotype (%) [8]: 58% | Total Cell Count [8]: 471 | Population Apoptotic (%) [9]: 20% | Population Fragmented Nuclei (%) [9]: 12% | Population Healthy Nuclei (%) [9]: 79% | Population Hoechst High Intensity Objects (%) [9]: 5% | Population Membrane Permeable-Phenotype (%) [9]: 1% | Population Mitochondria Different-Phenotype (%) [9]: 28% | Population Mitotic Cells (%) [9]: 79% | Population Normal (%) [9]: 94% | Population Pyknosed Nuclei (%) [9]: 8% | Population Tubulin-Different-Phenotype (%) [9]: 17% | Total Cell Count [9]: 771 | Population Apoptotic (%) [10]: 14% | Population Fragmented Nuclei (%) [10]: 13% | Population Healthy Nuclei (%) [10]: 81% | Population Hoechst High Intensity Objects (%) [10]: 4% | Population Membrane Permeable-Phenotype (%) [10]: 0% | Population Mitochondria Different-Phenotype (%) [10]: 30% | Population Mitotic Cells (%) [10]: 85% | Population Normal (%) [10]: 95% | Population Pyknosed Nuclei (%) [10]: 5% | Population Tubulin-Different-Phenotype (%) [10]: 11% | Total Cell Count [10]: 640 | Population Apoptotic (%) [11]: 50% | Population Fragmented Nuclei (%) [11]: 14% | Population Healthy Nuclei (%) [11]: 73% | Population Hoechst High Intensity Objects (%) [11]: 15% | Population Membrane Permeable-Phenotype (%) [11]: 0% | Population Mitochondria Different-Phenotype (%) [11]: 65% | Population Mitotic Cells (%) [11]: 49% | Population Normal (%) [11]: 84% | Population Pyknosed Nuclei (%) [11]: 12% | Population Tubulin-Different-Phenotype (%) [11]: 63% | Total Cell Count [11]: 605 | Population Apoptotic (%) [12]: 52% | Population Fragmented Nuclei (%) [12]: 10% | Population Healthy Nuclei (%) [12]: 79% | Population Hoechst High Intensity Objects (%) [12]: 8% | Population Mitochondria Different-Phenotype (%) [12]: 71% | Population Mitotic Cells (%) [12]: 47% | Population Normal (%) [12]: 91% | Population Pyknosed Nuclei (%) [12]: 9% | Total Cell Count [12]: 613

O=c1ccc2ccc(OCCCCN3CCN(c4cccc5sccc45)CC3)cc2[nH]1 [BREXPIPRAZOLE]
Population Apoptotic (%) [1]: 44% | Population Fragmented Nuclei (%) [1]: 6% | Population Healthy Nuclei (%) [1]: 77% | Population Hoechst High Intensity Objects (%) [1]: 6% | Population Membrane Permeable-Phenotype (%) [1]: 0% | Population Mitochondria Different-Phenotype (%) [1]: 67% | Population Mitotic Cells (%) [1]: 55% | Population Normal (%) [1]: 93% | Population Pyknosed Nuclei (%) [1]: 15% | Population Tubulin-Different-Phenotype (%) [1]: 51% | Total Cell Count [1]: 392 | Population Apoptotic (%) [2]: 42% | Population Fragmented Nuclei (%) [2]: 5% | Population Healthy Nuclei (%) [2]: 80% | Population Mitochondria Different-Phenotype (%) [2]: 69% | Population Mitotic Cells (%) [2]: 57% | Population Pyknosed Nuclei (%) [2]: 14% | Population Tubulin-Different-Phenotype (%) [2]: 47% | Total Cell Count [2]: 354 | Population Apoptotic (%) [3]: 82% | Population Fragmented Nuclei (%) [3]: 17% | Population Healthy Nuclei (%) [3]: 43% | Population Hoechst High Intensity Objects (%) [3]: 66% | Population Membrane Permeable-Phenotype (%) [3]: 0% | Population Mitochondria Different-Phenotype (%) [3]: 97% | Population Mitotic Cells (%) [3]: 17% | Population Normal (%) [3]: 33% | Population Pyknosed Nuclei (%) [3]: 38% | Population Tubulin-Different-Phenotype (%) [3]: 81% | Total Cell Count [3]: 299 | Population Apoptotic (%) [4]: 85% | Population Fragmented Nuclei (%) [4]: 10% | Population Healthy Nuclei (%) [4]: 66% | Population Hoechst High Intensity Objects (%) [4]: 41% | Population Mitochondria Different-Phenotype (%) [4]: 100% | Population Mitotic Cells (%) [4]: 14% | Population Normal (%) [4]: 59% | Population Pyknosed Nuclei (%) [4]: 23% | Population Tubulin-Different-Phenotype (%) [4]: 62% | Total Cell Count [4]: 200 | Population Apoptotic (%) [5]: 41% | Population Fragmented Nuclei (%) [5]: 10% | Population Healthy Nuclei (%) [5]: 73% | Population Hoechst High Intensity Objects (%) [5]: 8% | Population Membrane Permeable-Phenotype (%) [5]: 0% | Population Mitochondria Different-Phenotype (%) [5]: 51% | Population Mitotic Cells (%) [5]: 58% | Population Normal (%) [5]: 91% | Population Pyknosed Nuclei (%) [5]: 16% | Population Tubulin-Different-Phenotype (%) [5]: 36% | Total Cell Count [5]: 501 | Population Apoptotic (%) [6]: 42% | Population Fragmented Nuclei (%) [6]: 4% | Population Healthy Nuclei (%) [6]: 87% | Population Hoechst High Intensity Objects (%) [6]: 2% | Population Mitochondria Different-Phenotype (%) [6]: 52% | Population Mitotic Cells (%) [6]: 57% | Population Normal (%) [6]: 97% | Population Pyknosed Nuclei (%) [6]: 7% | Population Tubulin-Different-Phenotype (%) [6]: 35% | Total Cell Count [6]: 449 | Population Apoptotic (%) [7]: 91% | Population Fragmented Nuclei (%) [7]: 12% | Population Healthy Nuclei (%) [7]: 37% | Population Hoechst High Intensity Objects (%) [7]: 68% | Population Membrane Permeable-Phenotype (%) [7]: 0% | Population Mitochondria Different-Phenotype (%) [7]: 100% | Population Mitotic Cells (%) [7]: 8% | Population Normal (%) [7]: 31% | Population Pyknosed Nuclei (%) [7]: 50% | Population Tubulin-Different-Phenotype (%) [7]: 66% | Total Cell Count [7]: 284 | Population Apoptotic (%) [8]: 89% | Population Fragmented Nuclei (%) [8]: 10% | Population Healthy Nuclei (%) [8]: 59% | Population Hoechst High Intensity Objects (%) [8]: 46% | Population Mitochondria Different-Phenotype (%) [8]: 98% | Population Mitotic Cells (%) [8]: 10% | Population Normal (%) [8]: 53% | Population Pyknosed Nuclei (%) [8]: 30% | Population Tubulin-Different-Phenotype (%) [8]: 57% | Total Cell Count [8]: 180 | Population Apoptotic (%) [9]: 49% | Population Fragmented Nuclei (%) [9]: 9% | Population Healthy Nuclei (%) [9]: 80% | Population Hoechst High Intensity Objects (%) [9]: 5% | Population Membrane Permeable-Phenotype (%) [9]: 0% | Population Mitochondria Different-Phenotype (%) [9]: 47% | Population Mitotic Cells (%) [9]: 50% | Population Normal (%) [9]: 94% | Population Pyknosed Nuclei (%) [9]: 10% | Population Tubulin-Different-Phenotype (%) [9]: 28% | Total Cell Count [9]: 679 | Population Apoptotic (%) [10]: 48% | Population Fragmented Nuclei (%) [10]: 12% | Population Healthy Nuclei (%) [10]: 79% | Population Hoechst High Intensity Objects (%) [10]: 3% | Population Membrane Permeable-Phenotype (%) [10]: 1% | Population Mitochondria Different-Phenotype (%) [10]: 36% | Population Mitotic Cells (%) [10]: 51% | Population Normal (%) [10]: 96% | Population Pyknosed Nuclei (%) [10]: 7% | Population Tubulin-Different-Phenotype (%) [10]: 26% | Total Cell Count [10]: 644 | Population Apoptotic (%) [11]: 93% | Population Fragmented Nuclei (%) [11]: 19% | Population Healthy Nuclei (%) [11]: 30% | Population Hoechst High Intensity Objects (%) [11]: 67% | Population Membrane Permeable-Phenotype (%) [11]: 0% | Population Mitochondria Different-Phenotype (%) [11]: 96% | Population Mitotic Cells (%) [11]: 6% | Population Normal (%) [11]: 32% | Population Pyknosed Nuclei (%) [11]: 50% | Population Tubulin-Different-Phenotype (%) [11]: 51% | Total Cell Count [11]: 269 | Population Apoptotic (%) [12]: 89% | Population Fragmented Nuclei (%) [12]: 14% | Population Healthy Nuclei (%) [12]: 50% | Population Hoechst High Intensity Objects (%) [12]: 52% | Population Mitochondria Different-Phenotype (%) [12]: 97% | Population Mitotic Cells (%) [12]: 10% | Population Normal (%) [12]: 47% | Population Pyknosed Nuclei (%) [12]: 34% | Population Tubulin-Different-Phenotype (%) [12]: 82% | Total Cell Count [12]: 170
